Measured values from ChEMBL document CHEMBL1177711, “Novel quinolizidinyl derivatives as antiarrhythmic agents: 2. Further investigation” (J Med Chem, 2010).

Test system: not listed separately
Assay: Antiarrhythmic activity in sinusoidal alternating current-induced guinea pig left atrium assessed as increase in current strength at which extra beats occur at 50 uM measured every 30 mins
Format: functional, Cavia porcellus, Cardiac atrium
Settings: not given
Method in brief: (§1)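 Isolated guinea pig left atria, electrically driven at 1 Hz, were exposed to sinusoidal alternating current to induce arrhythmia. The read-out was the rise in the ac-arrhythmia threshold over concentrations up to 100 μM.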

Compound	Activity
Cc1cccc(C)c1NC(=O)CSC[C@@H]1CCCN2CCCC[C@H]12 [LUPINYLTHIOACETYLANILIDE]	67%
Cc1cc(C(=O)c2ccccc2)ccc1NC(=O)C[C@@H]1CCCN2CCCC[C@H]12	64%

Test system: not listed separately
Assay: Cardioprotective effect in Langendorff perfused guinea pig spontaneously beating […] assessed as intraventicular conduction time at 0.1 uM (RVb = 19 to 24 +/- 1 to 2 ms)
Format: functional
Settings: Cavia porcellus
Method in brief: (§2)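 Whole guinea pig hearts were Langendorff-perfused and their ECG recorded at graded concentrations. Intervals read were PR (atrioventricular conduction time), QT (ventricular action potential duration) and QRS (intraventricular conduction time).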

Compound	intraventricular conduction time
Cc1cccc(C)c1NC(=O)CSC[C@@H]1CCCN2CCCC[C@H]12 [LUPINYLTHIOACETYLANILIDE]	24 ms
Cc1cc(C(=O)c2ccccc2)ccc1NC(=O)C[C@@H]1CCCN2CCCC[C@H]12	23 ms

Test system: Heart
Assay: Cardioprotective effect in Langendorff perfused guinea pig spontaneously beating […] assessed as heart rat at 0.01 uM (RVb = 175 to 190 +/- 5 to 11 bpm)
Format: functional, Cavia porcellus
Settings: not given

Compound	Activity
Cc1cccc(C)c1NC(=O)CSC[C@@H]1CCCN2CCCC[C@H]12 [LUPINYLTHIOACETYLANILIDE]	175 bpm
Cc1cc(C(=O)c2ccccc2)ccc1NC(=O)C[C@@H]1CCCN2CCCC[C@H]12	171 bpm

Test system: not listed separately
Assay: Negative chronotropic activity against potassium-induced contraction in guinea pig left atrium assessed as decrease atrial rate at 100 uM relative to control
Format: functional, Cavia porcellus, Cardiac atrium
Parameters: scale not given: the % may be the effect or the level left
Settings: not given

Compound	Activity
Cc1cccc(C)c1NC(=O)CSC[C@@H]1CCCN2CCCC[C@H]12 [LUPINYLTHIOACETYLANILIDE]	30%
Cc1cc(C(=O)c2ccccc2)ccc1NC(=O)C[C@@H]1CCCN2CCCC[C@H]12	59%

Test system: not listed separately
Assay: Antiarrhythmic activity in sinusoidal alternating current-induced guinea pig left atrium assessed as increase in current strength at which extra beats occur measured every 30 mins
Format: functional, tissue-based
Settings: Cavia porcellus, Cardiac atrium, 0.5 h
Method in brief: as §1

Compound	EC50
Cc1cccc(C)c1NC(=O)CSC[C@@H]1CCCN2CCCC[C@H]12 [LUPINYLTHIOACETYLANILIDE]	590 nM
Cc1cc(C(=O)c2ccccc2)ccc1NC(=O)C[C@@H]1CCCN2CCCC[C@H]12	150 nM

Test system: not listed separately
Assay: Cardioprotective effect in Langendorff perfused guinea pig spontaneously beating […] assessed as duration of ventricular action potential at 0.1 uM (RVb = 140 to 161 +/- 2 to 8 ms)
Format: functional, Cavia porcellus, Cardiac ventricle
Settings: not given
Method in brief: as §2

Compound	Activity
Cc1cccc(C)c1NC(=O)CSC[C@@H]1CCCN2CCCC[C@H]12 [LUPINYLTHIOACETYLANILIDE]	157 ms
Cc1cc(C(=O)c2ccccc2)ccc1NC(=O)C[C@@H]1CCCN2CCCC[C@H]12	155 ms

Test system: not listed separately
Assay: Cardioprotective effect in Langendorff perfused guinea pig spontaneously beating […] assessed as atrioventicular conduction time at 10 uM (RVb = 50 to 55 +/- 1 to 4 ms)
Format: functional
Settings: Cavia porcellus
Method in brief: as §2

Compound	AV conduction time
Cc1cccc(C)c1NC(=O)CSC[C@@H]1CCCN2CCCC[C@H]12 [LUPINYLTHIOACETYLANILIDE]	60 ms
Cc1cc(C(=O)c2ccccc2)ccc1NC(=O)C[C@@H]1CCCN2CCCC[C@H]12	57 ms

Test system: not listed separately
Assay: Cardioprotective effect in Langendorff perfused guinea pig spontaneously beating […] assessed as intraventicular conduction time at 0.01 uM (RVb = 19 to 24 +/- 1 to 2 ms)
Format: functional
Settings: Cavia porcellus
Method in brief: as §2

Compound	intraventricular conduction time
Cc1cccc(C)c1NC(=O)CSC[C@@H]1CCCN2CCCC[C@H]12 [LUPINYLTHIOACETYLANILIDE]	22 ms
Cc1cc(C(=O)c2ccccc2)ccc1NC(=O)C[C@@H]1CCCN2CCCC[C@H]12	20 ms

Test system: not listed separately
Assay: Cardioprotective effect in Langendorff perfused guinea pig spontaneously beating […] assessed as duration of ventricular action potential at 10 uM (RVb = 140 to 161 +/- 2 to 8 ms)
Format: functional, Cavia porcellus, Cardiac ventricle
Settings: not given
Method in brief: as §2

Compound	Activity
Cc1cccc(C)c1NC(=O)CSC[C@@H]1CCCN2CCCC[C@H]12 [LUPINYLTHIOACETYLANILIDE]	168 ms
Cc1cc(C(=O)c2ccccc2)ccc1NC(=O)C[C@@H]1CCCN2CCCC[C@H]12	170 ms

Test system: Heart
Assay: Cardioprotective effect in Langendorff perfused guinea pig spontaneously beating […] assessed as heart rat at 0.001 uM (RVb = 175 to 190 +/- 5 to 11 bpm)
Format: functional, Cavia porcellus
Settings: not given

Compound	Activity
Cc1cccc(C)c1NC(=O)CSC[C@@H]1CCCN2CCCC[C@H]12 [LUPINYLTHIOACETYLANILIDE]	181 bpm
Cc1cc(C(=O)c2ccccc2)ccc1NC(=O)C[C@@H]1CCCN2CCCC[C@H]12	177 bpm

Test system: not listed separately
Assay: Cardioprotective effect in Langendorff perfused guinea pig spontaneously beating […] assessed as atrioventicular conduction time at 0.1 uM (RVb = 50 to 55 +/- 1 to 4 ms)
Format: functional
Settings: Cavia porcellus
Method in brief: as §2

Compound	AV conduction time
Cc1cccc(C)c1NC(=O)CSC[C@@H]1CCCN2CCCC[C@H]12 [LUPINYLTHIOACETYLANILIDE]	53 ms
Cc1cc(C(=O)c2ccccc2)ccc1NC(=O)C[C@@H]1CCCN2CCCC[C@H]12	53 ms

Test system: not listed separately
Assay: Cardioprotective effect in Langendorff perfused guinea pig spontaneously beating […] assessed as atrioventicular conduction time at 0.001 uM (RVb = 50 to 55 +/- 1 to 4 ms)
Format: functional
Settings: Cavia porcellus
Method in brief: as §2

Compound	AV conduction time
Cc1cccc(C)c1NC(=O)CSC[C@@H]1CCCN2CCCC[C@H]12 [LUPINYLTHIOACETYLANILIDE]	52 ms
Cc1cc(C(=O)c2ccccc2)ccc1NC(=O)C[C@@H]1CCCN2CCCC[C@H]12	54 ms

Test system: Heart
Assay: Cardioprotective effect in Langendorff perfused guinea pig spontaneously beating […] assessed as heart rat at 1 uM (RVb = 175 to 190 +/- 5 to 11 bpm)
Format: functional, Cavia porcellus
Settings: not given

Compound	Activity
Cc1cccc(C)c1NC(=O)CSC[C@@H]1CCCN2CCCC[C@H]12 [LUPINYLTHIOACETYLANILIDE]	166 bpm
Cc1cc(C(=O)c2ccccc2)ccc1NC(=O)C[C@@H]1CCCN2CCCC[C@H]12	145 bpm

Test system: not listed separately
Assay: Cardioprotective effect in Langendorff perfused guinea pig spontaneously beating […] assessed as atrioventicular conduction time at 1 uM (RVb = 50 to 55 +/- 1 to 4 ms)
Format: functional
Settings: Cavia porcellus
Method in brief: as §2

Compound	AV conduction time
Cc1cccc(C)c1NC(=O)CSC[C@@H]1CCCN2CCCC[C@H]12 [LUPINYLTHIOACETYLANILIDE]	55 ms
Cc1cc(C(=O)c2ccccc2)ccc1NC(=O)C[C@@H]1CCCN2CCCC[C@H]12	56 ms

Test system: not listed separately
Assay: Cardioprotective effect in Langendorff perfused guinea pig spontaneously beating […] assessed as intraventicular conduction time at 1 uM (RVb = 19 to 24 +/- 1 to 2 ms)
Format: functional
Settings: Cavia porcellus
Method in brief: as §2

Compound	intraventricular conduction time
Cc1cccc(C)c1NC(=O)CSC[C@@H]1CCCN2CCCC[C@H]12 [LUPINYLTHIOACETYLANILIDE]	24 ms
Cc1cc(C(=O)c2ccccc2)ccc1NC(=O)C[C@@H]1CCCN2CCCC[C@H]12	22 ms

Test system: not listed separately
Assay: Negative inotropic activity against potassium-induced contraction in guinea pig left atrium assessed as decrease in developed tension at 10 uM relative to control
Format: functional, Cavia porcellus, Cardiac atrium
Parameters: scale not given: the % may be the effect or the level left
Settings: not given

Compound	Activity
Cc1cc(C(=O)c2ccccc2)ccc1NC(=O)C[C@@H]1CCCN2CCCC[C@H]12	79%

Test system: not listed separately
Assay: Negative inotropic activity against potassium-induced contraction in guinea pig left atrium assessed as decrease in developed tension at 0.1 uM relative to control
Format: functional, Cavia porcellus, Cardiac atrium
Parameters: scale not given: the % may be the effect or the level left
Settings: not given

Compound	Activity
Cc1cccc(C)c1NC(=O)CSC[C@@H]1CCCN2CCCC[C@H]12 [LUPINYLTHIOACETYLANILIDE]	48%

Test system: not listed separately
Assay: Cardioprotective effect in Langendorff perfused guinea pig spontaneously beating […] assessed as duration of ventricular action potential at 0.01 uM (RVb = 140 to 161 +/- 2 to 8 ms)
Format: functional, Cavia porcellus, Cardiac ventricle
Settings: not given
Method in brief: as §2

Compound	Activity
Cc1cccc(C)c1NC(=O)CSC[C@@H]1CCCN2CCCC[C@H]12 [LUPINYLTHIOACETYLANILIDE]	155 ms
Cc1cc(C(=O)c2ccccc2)ccc1NC(=O)C[C@@H]1CCCN2CCCC[C@H]12	154 ms

Test system: Heart
Assay: Cardioprotective effect in Langendorff perfused guinea pig spontaneously beating […] assessed as heart rat at 10 uM (RVb = 175 to 190 +/- 5 to 11 bpm)
Format: functional, Cavia porcellus
Settings: not given

Compound	Activity
Cc1cccc(C)c1NC(=O)CSC[C@@H]1CCCN2CCCC[C@H]12 [LUPINYLTHIOACETYLANILIDE]	156 bpm
Cc1cc(C(=O)c2ccccc2)ccc1NC(=O)C[C@@H]1CCCN2CCCC[C@H]12	137 bpm

Test system: not listed separately
Assay: Negative inotropic activity against potassium-induced contraction in guinea pig left atrium assessed as decrease in developed tension
Format: functional, tissue-based
Settings: Cavia porcellus, Cardiac atrium

Compound	EC50
Cc1cc(C(=O)c2ccccc2)ccc1NC(=O)C[C@@H]1CCCN2CCCC[C@H]12	44 nM

Test system: not listed separately
Assay: Cardioprotective effect in Langendorff perfused guinea pig spontaneously beating […] assessed as duration of ventricular action potential at 0.001 uM (RVb = 140 to 161 +/- 2 to 8 ms)
Format: functional, Cavia porcellus, Cardiac ventricle
Settings: not given
Method in brief: as §2

Compound	Activity
Cc1cccc(C)c1NC(=O)CSC[C@@H]1CCCN2CCCC[C@H]12 [LUPINYLTHIOACETYLANILIDE]	150 ms
Cc1cc(C(=O)c2ccccc2)ccc1NC(=O)C[C@@H]1CCCN2CCCC[C@H]12	158 ms

Test system: not listed separately
Assay: Negative chronotropic activity against potassium-induced contraction in guinea pig left atrium assessed as decrease atrial rate
Format: functional, tissue-based
Settings: Cavia porcellus, Cardiac atrium

Compound	EC50
Cc1cc(C(=O)c2ccccc2)ccc1NC(=O)C[C@@H]1CCCN2CCCC[C@H]12	6140 nM

Test system: not listed separately
Assay: Cardioprotective effect in Langendorff perfused guinea pig spontaneously beating […] assessed as intraventicular conduction time at 0.001 uM (RVb = 19 to 24 +/- 1 to 2 ms)
Format: functional
Settings: Cavia porcellus
Method in brief: as §2

Compound	intraventricular conduction time
Cc1cccc(C)c1NC(=O)CSC[C@@H]1CCCN2CCCC[C@H]12 [LUPINYLTHIOACETYLANILIDE]	22 ms
Cc1cc(C(=O)c2ccccc2)ccc1NC(=O)C[C@@H]1CCCN2CCCC[C@H]12	23 ms

Test system: Heart
Assay: Cardioprotective effect in Langendorff perfused guinea pig spontaneously beating […] assessed as heart rat at 0.1 uM (RVb = 175 to 190 +/- 5 to 11 bpm)
Format: functional, Cavia porcellus
Settings: not given

Compound	Activity
Cc1cccc(C)c1NC(=O)CSC[C@@H]1CCCN2CCCC[C@H]12 [LUPINYLTHIOACETYLANILIDE]	171 bpm
Cc1cc(C(=O)c2ccccc2)ccc1NC(=O)C[C@@H]1CCCN2CCCC[C@H]12	158 bpm

Test system: not listed separately
Assay: Cardioprotective effect in Langendorff perfused guinea pig spontaneously beating […] assessed as duration of ventricular action potential at 1 uM (RVb = 140 to 161 +/- 2 to 8 ms)
Format: functional, Cavia porcellus, Cardiac ventricle
Settings: not given
Method in brief: as §2

Compound	Activity
Cc1cccc(C)c1NC(=O)CSC[C@@H]1CCCN2CCCC[C@H]12 [LUPINYLTHIOACETYLANILIDE]	164 ms
Cc1cc(C(=O)c2ccccc2)ccc1NC(=O)C[C@@H]1CCCN2CCCC[C@H]12	162 ms

Test system: not listed separately
Assay: Cardioprotective effect in Langendorff perfused guinea pig spontaneously beating […] assessed as atrioventicular conduction time at 0.01 uM (RVb = 50 to 55 +/- 1 to 4 ms)
Format: functional
Settings: Cavia porcellus
Method in brief: as §2

Compound	AV conduction time
Cc1cccc(C)c1NC(=O)CSC[C@@H]1CCCN2CCCC[C@H]12 [LUPINYLTHIOACETYLANILIDE]	51 ms
Cc1cc(C(=O)c2ccccc2)ccc1NC(=O)C[C@@H]1CCCN2CCCC[C@H]12	54 ms

Test system: not listed separately
Assay: Cardioprotective effect in Langendorff perfused guinea pig spontaneously beating […] assessed as intraventicular conduction time at 10 uM (RVb = 19 to 24 +/- 1 to 2 ms)
Format: functional
Settings: Cavia porcellus
Method in brief: as §2

Compound	intraventricular conduction time
Cc1cccc(C)c1NC(=O)CSC[C@@H]1CCCN2CCCC[C@H]12 [LUPINYLTHIOACETYLANILIDE]	23 ms
Cc1cc(C(=O)c2ccccc2)ccc1NC(=O)C[C@@H]1CCCN2CCCC[C@H]12	25 ms
